Measurements reported in ChEMBL document CHEMBL1143402 (PLoS Med, 2006).

Legend:
[1] = test system: Mycobacterium tuberculosis; test: Antimycobacterial activity against Mycobacterium tuberculosis Kurono infected ICR mouse assessed as reduction in viable lung bacterial count at 160 mg/kg, po administered once daily measured after 28 days; type: functional
Procedure, shortened: (§1)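 ICR mice infected via caudal vein with 8.6 × 10^4 CFU M. tuberculosis Kurono; after 28 d, stratified randomisation (n = 5/group), then oral dosing once daily for 28 d in 5% gum arabic, 2-fold dose series. Lungs homogenised in water, dilutions plated on 7H11 agar, colonies counted after 14 d at 37 °C; log10 CFU.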

[2] = Cmax in human at 850 mg, po; type: ADME, organism-based; set-up: dose 850 mg, route oral; conditions: in vivo
[3] = AUC (0 to t) in human at 850 mg, po; type: ADME, organism-based; conditions: plasma
CYP2E1 = CYP2E1 (Homo sapiens, UniProt P05181); test: Effect on CYP2E1 in human liver assessed as chlorzoxazone 6-hydroxylation at 100 uM relative to control; type: ADME, tissue-based; conditions: probe chlorzoxazone, read-out: Activity
CYP2A6 = molecular target: T1, CYP2A6 (Homo sapiens, UniProt P11509); test: Effect on CYP2A6 in human liver assessed as coumarin 7-hydroxylation at 100 uM relative to control; type: ADME, tissue-based; conditions: probe coumarin, read-out: Activity
T1 sequence (P11509 whole entry): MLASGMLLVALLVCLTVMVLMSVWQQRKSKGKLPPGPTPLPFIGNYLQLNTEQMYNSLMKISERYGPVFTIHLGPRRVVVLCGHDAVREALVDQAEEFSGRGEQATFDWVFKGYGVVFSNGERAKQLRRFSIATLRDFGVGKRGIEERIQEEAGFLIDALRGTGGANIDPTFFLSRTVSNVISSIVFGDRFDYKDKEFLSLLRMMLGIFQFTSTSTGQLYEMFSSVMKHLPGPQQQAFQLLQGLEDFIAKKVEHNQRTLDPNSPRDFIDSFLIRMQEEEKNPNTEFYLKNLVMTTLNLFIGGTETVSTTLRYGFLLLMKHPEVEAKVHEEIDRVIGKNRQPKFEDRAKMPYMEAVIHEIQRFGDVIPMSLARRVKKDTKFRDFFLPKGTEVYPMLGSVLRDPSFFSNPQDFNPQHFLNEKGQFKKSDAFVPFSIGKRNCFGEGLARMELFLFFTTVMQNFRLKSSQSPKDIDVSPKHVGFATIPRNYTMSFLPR

[4] = test system: Mycobacterium tuberculosis; test: Antimycobacterial activity against Mycobacterium tuberculosis Kurono infected ICR mouse assessed as reduction in viable lung bacterial count at 40 mg/kg, po administered once daily measured after 28 days; type: functional; procedure, shortened: as §1
[5] = AUC (0 to t) in human at 300 mg, po; type: ADME, organism-based; conditions: plasma
[6] = test system: Mycobacterium tuberculosis; test: Antimycobacterial activity against Mycobacterium tuberculosis Kurono infected ICR mouse assessed as reduction in viable lung bacterial count at 5 mg/kg, po administered once daily measured after 28 days; type: functional; procedure, shortened: as §1
[7] = test system: Mycobacterium tuberculosis; test: Antimycobacterial activity against Mycobacterium tuberculosis Kurono infected ICR mouse assessed as reduction in viable lung bacterial count at 3.5 mg/kg, po administered once daily measured after 28 days; type: functional; procedure, shortened: as §1
[8] = Plasma concentration in Mycobacterium bovis BCG infected tuberculosis mouse model at 5 mg/kg, po after 0.5 hrs; type: ADME, organism-based; set-up: dose 5 mg/kg, route oral
Procedure, shortened: (§2)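 The agent, dissolved or suspended in 5% gum arabic, was then given orally. At each time point, about 1 ml of blood was drawn from the abdominal post cava under ether into a heparinised syringe and centrifuged at 3,000 rpm, 5 °C. Plasma (0.1 ml) was mixed with 0.2 ml acetonitrile.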

[9] = Plasma concentration in Mycobacterium bovis BCG infected tuberculosis mouse model at 5 mg/kg, po after 16 hrs; type: ADME, organism-based; set-up: dose 5 mg/kg, route oral; procedure, shortened: as §2
[10] = Plasma concentration in Mycobacterium bovis BCG infected tuberculosis mouse model at 5 mg/kg, po after 4 hrs; type: ADME, organism-based; set-up: dose 5 mg/kg, route oral; procedure, shortened: as §2
[11] = Plasma concentration in Mycobacterium bovis BCG infected tuberculosis mouse model at 5 mg/kg, po after 8 hrs; type: ADME, organism-based; set-up: dose 5 mg/kg, route oral; procedure, shortened: as §2
[12] = Plasma concentration in Mycobacterium bovis BCG infected tuberculosis mouse model at 5 mg/kg, po after 1 hr; type: ADME, organism-based; set-up: dose 5 mg/kg, route oral; procedure, shortened: as §2
[13] = Plasma concentration in Mycobacterium bovis BCG infected tuberculosis mouse model at 5 mg/kg, po after 2 hrs; type: ADME, organism-based; set-up: dose 5 mg/kg, route oral; procedure, shortened: as §2
Salmonella typhimurium [14] = test: Toxic mutagenic effect in Salmonella Typhimurium TA100 in presence of rat liver microsomes after 48 hrs by bacterial reverse mutation test; type: toxicity, organism-based; conditions: salmonella enterica subsp. enterica serovar typhimurium
[15] = Stability in rabbit liver microsomes; type: ADME, Oryctolagus cuniculus, Microsome
Procedure, shortened: (§3)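 Liver microsomes (1 mg/ml protein) incubated with 100 µM drug, 2.5 mM NADPH and 2.5 mM NADH in 100 mM phosphate pH 7.4 with 1% DMSO. Run in duplicate, 2 h at 37 °C with shaking. Extracted with acetonitrile/ethyl acetate; analysed by HPLC and LC-ESI-MS/MS.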

[16] = Stability in mouse liver microsomes; type: ADME, Microsome; procedure, shortened: as §3
Salmonella typhimurium [17] = test: Toxic mutagenic effect in Salmonella Typhimurium TA98 in presence of rat liver microsomes after 48 hrs by bacterial reverse mutation test; type: toxicity, organism-based; conditions: salmonella enterica subsp. enterica serovar typhimurium
[18] = Stability in dog liver microsomes; type: ADME, Canis lupus familiaris, Microsome; procedure, shortened: as §3
[19] = test system: Mycobacterium tuberculosis; test: Antimycobacterial activity against Mycobacterium tuberculosis Kurono infected po dosed immunocompromized BALB/c mouse assessed as reduction in viable lung bacterial count administered once daily; type: functional, organism-based
Procedure, shortened: (§4)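 From day 1, randomised by body weight (n = 5/group) and dosed orally once daily for 10 d, 10 to 0.313 mg/kg in 2-fold steps, in 5% gum arabic. Lung homogenates plated on 7H11 agar, colonies counted after 14 d; log10 CFU.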

[20] = test system: Mycobacterium tuberculosis; test: Antimycobacterial activity against Mycobacterium tuberculosis H37Rv in human THP1 cells after 4 hrs; type: functional, organism-based; conditions: THP-1
Procedure, shortened: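 PMA-differentiated human THP-1 macrophages infected 4 h with H37Rv, washed, then 20 µg/ml SM for 20 h to kill extracellular bacilli. Compound pulse for 4 h, washout, further 68-h culture. Lysis in 0.1% SDS, plating on 7H11 agar, colonies counted after 16 d at 37 °C; n = 3.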

Salmonella typhimurium [21] = test: Toxic mutagenic effect in Salmonella Typhimurium TA1535 in presence of rat liver microsomes after 48 hrs by bacterial reverse mutation test; type: toxicity, organism-based; conditions: salmonella enterica subsp. enterica serovar typhimurium
Salmonella typhimurium [22] = test: Toxic mutagenic effect in Salmonella Typhimurium TA1537 in presence of rat liver microsomes after 48 hrs by bacterial reverse mutation test; type: toxicity, organism-based; conditions: salmonella enterica subsp. enterica serovar typhimurium
Liver microsomes [23] = test: Stability in rat liver microsomes; type: ADME, Microsome; procedure, shortened: as §3
[24] = test system: Mycobacterium tuberculosis; test: Antimycobacterial activity against Mycobacterium tuberculosis Kurono infected po dosed BALB/c mouse assessed as reduction in viable lung bacterial count administered once daily; type: functional, organism-based; procedure, shortened: as §4
[25] = Stability in monkey liver microsomes; type: ADME, Macaca mulatta, Microsome; conditions: rhesus monkey; procedure, shortened: as §3
Liver microsomes [26] = test: Stability in human liver microsomes; type: ADME, Microsome; procedure, shortened: as §3
CYP1A1/CYP1A2 = molecular target: T2, CYP1A1/CYP1A2 (Homo sapiens, UniProt P04798); test: Effect on CYP1A1/CYP1A2 in human liver assessed as 7-ethoxyresorufin O-deethylation at 100 uM relative to control; type: ADME, tissue-based; conditions: probe 7-ethoxyresorufin, read-out: Activity
T2 sequence (P04798 whole entry): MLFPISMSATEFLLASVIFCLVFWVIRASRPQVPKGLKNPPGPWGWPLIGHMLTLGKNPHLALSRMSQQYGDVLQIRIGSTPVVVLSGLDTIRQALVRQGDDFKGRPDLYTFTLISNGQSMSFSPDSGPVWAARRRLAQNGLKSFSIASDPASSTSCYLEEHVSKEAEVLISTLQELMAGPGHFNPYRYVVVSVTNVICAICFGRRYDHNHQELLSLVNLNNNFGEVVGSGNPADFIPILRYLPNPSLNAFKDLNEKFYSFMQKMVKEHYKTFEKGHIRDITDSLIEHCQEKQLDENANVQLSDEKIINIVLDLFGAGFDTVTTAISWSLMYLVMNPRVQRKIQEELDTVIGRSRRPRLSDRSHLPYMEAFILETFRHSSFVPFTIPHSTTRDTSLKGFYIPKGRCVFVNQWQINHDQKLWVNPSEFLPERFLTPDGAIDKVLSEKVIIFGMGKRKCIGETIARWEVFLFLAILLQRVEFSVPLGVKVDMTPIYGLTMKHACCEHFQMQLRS
Procedure, shortened: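 Human liver microsomes (0.1–0.5 mg protein) in 0.1 M phosphate pH 7.4 with 0.1 mM EDTA and NADPH-generating system. […] Metabolite formation by HPLC, in triplicate; mean expressed as % of control.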

CYP2E1, sequence (P05181 whole entry): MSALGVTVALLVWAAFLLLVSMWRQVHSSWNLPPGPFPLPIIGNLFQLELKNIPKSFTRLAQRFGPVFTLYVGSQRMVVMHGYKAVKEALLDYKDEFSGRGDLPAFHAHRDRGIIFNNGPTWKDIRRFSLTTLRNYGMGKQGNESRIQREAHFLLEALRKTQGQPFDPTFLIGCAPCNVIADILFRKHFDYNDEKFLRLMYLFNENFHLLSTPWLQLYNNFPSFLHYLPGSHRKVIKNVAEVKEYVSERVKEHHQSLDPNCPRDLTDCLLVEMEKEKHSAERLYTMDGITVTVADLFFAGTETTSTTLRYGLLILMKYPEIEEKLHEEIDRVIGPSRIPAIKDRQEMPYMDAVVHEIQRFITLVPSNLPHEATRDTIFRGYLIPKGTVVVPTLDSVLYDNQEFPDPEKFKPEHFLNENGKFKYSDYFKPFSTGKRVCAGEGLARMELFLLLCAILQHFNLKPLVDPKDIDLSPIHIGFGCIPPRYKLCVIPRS

In the case of `CC[C@@H](CO)NCCN[C@@H](CC)CO` [ETHAMBUTOL], the Activity [1] is reported as 95%, the Cmax [2] is reported as 3700 ng/mL and the AUC(0-t) [3] is reported as 13000 ng·h/mL.
With `NC(=O)c1cnccn1` [PYRAZINAMIDE] the Activity [1] was 95%.
With `CCN(CC)C(=S)S` [DITIOCARB] the activity at 100 µM (CYP2E1) was 55% and the activity at 100 µM (CYP2A6) was 38.2%.
With `CN[C@@H]1[C@H](O[C@H]2[C@H](O[C@H]3[C@H](O)[C@@H](O)[C@H](N=C(N)N)[C@@H](O)[C@@H]3N=C(N)N)O[C@@H](C)[C@]2(O)C=O)O[C@@H](CO)[C@H](O)[C@H]1O` [STREPTOMYCIN] the Activity [4] was 95%.
With `NNC(=O)c1ccncc1` [ISONIAZID] the AUC(0-t) [5] was 22900 ng·h/mL and the Activity [6] was 95%.
Compound `CO[C@H]1/C=C/O[C@@]2(C)Oc3c(C)c(O)c4c(O)c(c(/C=N/N5CCN(C)CC5)c(O)c4c3C2=O)NC(=O)/C(C)=C\C=C\[C@H](C)[C@H](O)[C@@H](C)[C@@H](O)[C@@H](C)[C@H](OC(C)=O)[C@@H]1C` [RIFAMPIN] has an Activity [7] of 95%, a concentration at 0.5 h [8] of 3330 ng/mL and a concentration at 16 h [9] of 660 ng/mL. It also gave a concentration at 4 h [10] of 3820 ng/mL, a concentration at 8 h [11] of 3180 ng/mL and a concentration at 1 h [12] of 4490 ng/mL. For the same compound, the concentration at 2 h [13] was 4520 ng/mL.
For `C[C@]1(COc2ccc(N3CCC(Oc4ccc(OC(F)(F)F)cc4)CC3)cc2)Cn2cc([N+](=O)[O-])nc2O1`, the Activity (Salmonella typhimurium [14]) was “Non-toxic”, the Activity [15] was “Stable” and the Activity [16] was “Stable”. The Activity (Salmonella typhimurium [17]) was “Non-toxic”, the Activity [18] was “Stable” and the Activity [19] was “Dose-dependent effect”. For the same compound, the Activity [20] was “Dose-dependent effect”, the Activity (Salmonella typhimurium [21]) was “Non-toxic” and the Activity (Salmonella typhimurium [22]) was “Non-toxic”. The Activity (Liver microsomes [23]) was “Stable”, the Activity [24] was “Dose-dependent effect” and the Activity [25] was “Stable”. The Activity (Liver microsomes [26]) was “Stable”.
With `O=c1cc(-c2ccccc2)oc2c1ccc1ccccc12` [ALPHA-NAPHTHOFLAVONE] the activity at 100 µM (CYP1A1/CYP1A2) was 3.8%.
